From ChEMBL document CHEMBL1127300, “Identification, synthesis, and characterization of a unique class of N-methyl-D-aspartate antagonists. The 6,11-ethanobenzo[b]quinolizinium cation” (J Med Chem, 1994) come the findings set out here.

Assay [1] deals with Glutamate NMDA receptor. As to the kind of experiment: Binding affinity was determined towards NMDA receptor using [3H]thienylcyclidine as radioligand. It is filed as protein-complex assay. Put shortly:
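Rat (male Sprague–Dawley) whole-brain membranes, washed three times in 50 mM Tris-HCl pH 7.7 and resuspended in 5 mM Tris-HCl at 0.5 mg protein/tube. About 1 nM [3H]TCP final with varied test concentrations. 25 min at room temperature. Nonspecific binding defined with 100 μM PCP. Filtration on PEI-soaked glass-fibre filters and scintillation counting.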

Assay [2] is filed under the species Mus musculus. Kind of assay: In vitro neuroprotective efficacy determined to protect cultured mouse cortical neurons from an excitotoxic exposure to NMDA. It counts as functional.
The species entered for assay [3] is Mus musculus. As to the kind of experiment: In vitro for neuroprotective efficacy to protect cultured cortical neurons from an excitotoxic exposure to NMDA receptor. It counts as functional.
Assay [4] is filed under the species Mus musculus. Kind of assay: Electrophysiological responses in open channel block to NMDA were recorded in 13-day old mouse cortical neuronal cultures. It is filed as functional.
Assay [5] in a line: Ratio between closed channel blockade to open channel blockade. It is filed as functional. Summed up:
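Whole-cell voltage clamp at −60 mV, room temperature (ca. 23 °C), in day-13 mouse cortical neurons; 100 μM NMDA. Open-channel block: NMDA with compound for 300 s; current at 300 s normalized to peak, % inhibition vs controls. Closed-channel block: 30 min with compound plus 10 μM 7-chlorokynurenate without NMDA, 1–2 min wash, then NMDA response vs two baseline responses. IC50 from Hill-type fit.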

Assay [6] is filed under the species Mus musculus. Kind of assay: Percent inhibition of radioligand [3H]-LSD binding to 5-HT receptor at 10 uM concentration.
The target of assay [7] is Alpha-1 adrenergic receptor (Mus musculus) (UniProt P97714+P97717+P97718). Kind of assay: Percent inhibition of radioligand [3H]prazosin binding to alpha-1 receptor at 10 uM concentration. It is filed as protein assay.
The nature of assay [8]: Percent inhibition of radioligand [3H]NECA binding to A1,A2 receptor at 10 uM concentration.
Assay [9] concerns the target Alpha-2 adrenergic receptor (Mus musculus) (UniProt P30545+Q01338+Q01337). Kind of assay: Percent inhibition of radioligand [3H]rauwolscine binding to alpha-2 receptor at 10 uM concentration. It counts as protein assay.
Assay [10] is described as follows: Percent inhibition of […] binding to GABA-A benzodiazepine receptor at 10 uM.
Assay [11] deals with Beta-adrenergic receptor (Mus musculus) (UniProt P34971+P18762+P25962). As to the kind of experiment: Percent inhibition of radioligand [3H]DHAP binding to beta receptor at 10 uM concentration. It is filed as protein assay.
Assay [12] concerns the target D(2) dopamine receptor (Mus musculus) (UniProt P61168). Kind of assay: Percent inhibition of radioligand [3H]raclopride binding to D2 receptor at 10 uM concentration.
Assay [13] deals with D(1A) dopamine receptor (Mus musculus) (UniProt Q61616). As to the kind of experiment: Percent inhibition of radioligand [3H]SCH-23390 binding to dopamine receptor D1 at 10 uM concentration.
The target in assay [14] is Histamine H1 receptor (Mus musculus) (UniProt P70174). As to the kind of experiment: Percent inhibition of radioligand [3H]pyrilamine binding to H1 receptor at 10 uM concentration.
The target of assay [15] is Muscarinic acetylcholine receptor (Mus musculus) (UniProt Q920H4+Q9ERZ4+P12657+P32211+Q9ERZ3). Kind of assay: Percent inhibition of radioligand [3H]QNB binding to muscarinic receptor at 10 uM concentration. It counts as protein assay.
The target in assay [16] is Opioid receptor (Mus musculus) (UniProt P42866+P32300+P33534). Kind of assay: Percent inhibition of radioligand [3H]-naxalone binding to opiate receptor at 10 uM concentration. It counts as protein assay.
Assay [17] addresses Sigma non-opioid intracellular receptor 1 (Mus musculus) (UniProt O55242). As to the kind of experiment: Percent inhibition of radioligand [3H]DTG binding to sigma receptor at 10 uM concentration.
The target in assay [18] is D(1A) dopamine receptor (Mus musculus) (UniProt Q61616). As to the kind of experiment: Percent inhibition of radioligand [3H]SCH-23,390 binding to dopamine receptor D1 at 10 uM concentration.
Assay [19] deals with Glutamate NMDA receptor. Kind of assay: Binding affinity was determined towards NMDA receptor using [3H]TCP as radioligand in rat. Summed up:
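Rat (male Sprague–Dawley) whole-brain membranes, washed three times in 50 mM Tris-HCl pH 7.7 and resuspended in 5 mM Tris-HCl at 0.5 mg protein/tube. About 1 nM [3H]TCP final with varied test concentrations. 25 min at room temperature. Nonspecific binding defined with 100 μM PCP. Filtration on PEI-soaked glass-fibre filters and scintillation counting. Ki from EBDA/LIGAND; mean ± SEM of ≥3 determinations in triplicate.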

The species named for assay [20] is Mus musculus. As to the kind of experiment: Electrophysiological responses in closed channel block to NMDA were recorded in 13-day old mouse cortical neuronal cultures. It counts as functional.

Molecules are shown by their SMILES. Structures can show the parent of a compound that is named as a salt.

Opioid receptor (Mus musculus), sequence (P32300 whole entry, looked up): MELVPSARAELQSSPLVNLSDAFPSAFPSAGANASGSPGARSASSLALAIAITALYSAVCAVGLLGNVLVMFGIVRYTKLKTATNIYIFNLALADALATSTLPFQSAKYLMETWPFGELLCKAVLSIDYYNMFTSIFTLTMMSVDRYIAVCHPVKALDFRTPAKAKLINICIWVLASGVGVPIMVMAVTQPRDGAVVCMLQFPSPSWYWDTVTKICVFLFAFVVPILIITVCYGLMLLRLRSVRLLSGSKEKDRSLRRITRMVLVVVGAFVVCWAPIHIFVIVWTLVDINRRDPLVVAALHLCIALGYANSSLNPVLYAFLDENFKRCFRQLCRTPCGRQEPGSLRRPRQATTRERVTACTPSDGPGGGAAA
Opioid receptor (Mus musculus), sequence (P33534 whole entry, looked up): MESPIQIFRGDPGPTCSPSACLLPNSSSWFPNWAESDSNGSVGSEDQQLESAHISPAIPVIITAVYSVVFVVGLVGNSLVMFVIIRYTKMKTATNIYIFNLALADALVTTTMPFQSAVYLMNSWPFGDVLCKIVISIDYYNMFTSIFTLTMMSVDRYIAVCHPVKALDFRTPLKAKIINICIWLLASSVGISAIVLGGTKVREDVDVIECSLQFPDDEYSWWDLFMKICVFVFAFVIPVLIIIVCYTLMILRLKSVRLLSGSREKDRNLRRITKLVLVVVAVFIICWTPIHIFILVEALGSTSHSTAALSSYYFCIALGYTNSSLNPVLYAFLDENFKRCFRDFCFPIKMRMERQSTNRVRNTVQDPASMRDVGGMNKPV
Opioid receptor (Mus musculus), sequence (P42866 whole entry, looked up): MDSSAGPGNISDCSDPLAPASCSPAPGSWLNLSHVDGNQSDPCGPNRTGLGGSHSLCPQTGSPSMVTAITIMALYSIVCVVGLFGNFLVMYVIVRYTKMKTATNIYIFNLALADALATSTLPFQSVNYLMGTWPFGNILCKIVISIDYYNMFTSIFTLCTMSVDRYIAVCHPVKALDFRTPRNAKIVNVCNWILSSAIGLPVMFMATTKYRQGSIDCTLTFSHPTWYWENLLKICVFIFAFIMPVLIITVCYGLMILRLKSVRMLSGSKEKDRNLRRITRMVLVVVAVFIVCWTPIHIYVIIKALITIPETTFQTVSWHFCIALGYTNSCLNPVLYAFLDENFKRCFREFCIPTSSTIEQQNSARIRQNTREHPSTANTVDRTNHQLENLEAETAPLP
Beta-adrenergic receptor (Mus musculus), sequence (P18762 whole entry, looked up): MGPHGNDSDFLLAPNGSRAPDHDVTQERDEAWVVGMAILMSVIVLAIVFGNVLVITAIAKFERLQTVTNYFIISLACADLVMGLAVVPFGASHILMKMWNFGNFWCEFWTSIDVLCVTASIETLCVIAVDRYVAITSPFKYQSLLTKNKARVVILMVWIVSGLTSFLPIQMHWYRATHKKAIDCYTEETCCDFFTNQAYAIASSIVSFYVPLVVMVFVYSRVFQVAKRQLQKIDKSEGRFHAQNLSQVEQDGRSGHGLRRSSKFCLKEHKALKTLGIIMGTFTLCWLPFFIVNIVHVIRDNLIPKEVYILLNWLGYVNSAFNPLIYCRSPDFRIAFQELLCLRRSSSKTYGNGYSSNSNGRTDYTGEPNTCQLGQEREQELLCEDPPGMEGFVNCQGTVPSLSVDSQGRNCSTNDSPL
Beta-adrenergic receptor (Mus musculus), sequence (P25962 whole entry, looked up): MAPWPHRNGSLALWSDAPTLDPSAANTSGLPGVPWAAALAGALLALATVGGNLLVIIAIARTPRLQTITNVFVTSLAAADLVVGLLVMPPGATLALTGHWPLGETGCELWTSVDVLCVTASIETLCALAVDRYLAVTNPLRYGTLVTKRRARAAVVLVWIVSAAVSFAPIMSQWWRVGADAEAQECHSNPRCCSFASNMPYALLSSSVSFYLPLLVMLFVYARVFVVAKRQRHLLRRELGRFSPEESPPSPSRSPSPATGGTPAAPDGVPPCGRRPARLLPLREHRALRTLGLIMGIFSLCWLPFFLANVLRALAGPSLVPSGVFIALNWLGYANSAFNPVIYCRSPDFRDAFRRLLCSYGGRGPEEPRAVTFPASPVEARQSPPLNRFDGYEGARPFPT
Beta-adrenergic receptor (Mus musculus), sequence (P34971 whole entry, looked up): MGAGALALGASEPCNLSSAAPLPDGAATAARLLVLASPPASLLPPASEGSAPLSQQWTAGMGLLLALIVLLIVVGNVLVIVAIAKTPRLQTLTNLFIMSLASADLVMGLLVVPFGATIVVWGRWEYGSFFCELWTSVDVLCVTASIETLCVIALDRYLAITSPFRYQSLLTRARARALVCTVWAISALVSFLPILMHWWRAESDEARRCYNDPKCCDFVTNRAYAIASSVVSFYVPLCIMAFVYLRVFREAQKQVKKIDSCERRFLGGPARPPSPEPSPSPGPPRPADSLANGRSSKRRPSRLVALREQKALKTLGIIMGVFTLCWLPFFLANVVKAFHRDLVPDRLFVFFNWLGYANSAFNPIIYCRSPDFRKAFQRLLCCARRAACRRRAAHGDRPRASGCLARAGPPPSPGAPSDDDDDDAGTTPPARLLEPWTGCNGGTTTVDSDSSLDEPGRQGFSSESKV
Sigma non-opioid intracellular receptor 1 (Mus musculus), sequence (O55242 whole entry): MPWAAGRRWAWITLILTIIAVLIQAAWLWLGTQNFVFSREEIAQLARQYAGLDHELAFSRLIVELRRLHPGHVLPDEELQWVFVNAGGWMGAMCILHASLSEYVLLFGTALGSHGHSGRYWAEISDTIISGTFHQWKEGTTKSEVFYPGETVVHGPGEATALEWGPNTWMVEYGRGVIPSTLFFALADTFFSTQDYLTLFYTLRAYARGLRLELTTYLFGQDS
Histamine H1 receptor (Mus musculus), sequence (P70174 whole entry): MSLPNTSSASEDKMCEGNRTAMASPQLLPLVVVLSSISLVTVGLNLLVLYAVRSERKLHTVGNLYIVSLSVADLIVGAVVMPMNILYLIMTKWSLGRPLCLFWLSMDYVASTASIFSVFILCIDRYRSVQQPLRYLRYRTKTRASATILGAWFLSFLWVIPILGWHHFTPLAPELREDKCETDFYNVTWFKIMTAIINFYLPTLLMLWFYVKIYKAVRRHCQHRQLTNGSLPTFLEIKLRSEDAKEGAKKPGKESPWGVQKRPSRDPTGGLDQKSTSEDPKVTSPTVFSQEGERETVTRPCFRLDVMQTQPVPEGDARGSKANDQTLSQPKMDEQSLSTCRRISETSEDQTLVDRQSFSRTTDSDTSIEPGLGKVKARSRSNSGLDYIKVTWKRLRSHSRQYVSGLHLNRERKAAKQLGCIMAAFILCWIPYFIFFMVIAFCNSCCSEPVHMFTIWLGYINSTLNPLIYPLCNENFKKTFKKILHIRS
D(2) dopamine receptor (Mus musculus), sequence (P61168 whole entry): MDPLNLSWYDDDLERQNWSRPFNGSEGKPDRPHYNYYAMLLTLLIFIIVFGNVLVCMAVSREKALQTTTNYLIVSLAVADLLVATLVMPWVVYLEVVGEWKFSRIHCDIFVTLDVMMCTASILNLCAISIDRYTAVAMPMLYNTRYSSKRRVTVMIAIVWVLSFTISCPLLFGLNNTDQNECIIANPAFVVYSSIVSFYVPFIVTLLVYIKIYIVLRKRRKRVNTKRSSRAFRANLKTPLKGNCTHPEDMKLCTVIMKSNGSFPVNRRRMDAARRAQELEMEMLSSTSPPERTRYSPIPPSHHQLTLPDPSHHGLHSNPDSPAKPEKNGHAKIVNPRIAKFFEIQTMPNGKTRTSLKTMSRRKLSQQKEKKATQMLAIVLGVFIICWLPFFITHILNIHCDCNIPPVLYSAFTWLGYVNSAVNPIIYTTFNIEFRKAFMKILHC
D(1A) dopamine receptor (Mus musculus), sequence (Q61616 whole entry): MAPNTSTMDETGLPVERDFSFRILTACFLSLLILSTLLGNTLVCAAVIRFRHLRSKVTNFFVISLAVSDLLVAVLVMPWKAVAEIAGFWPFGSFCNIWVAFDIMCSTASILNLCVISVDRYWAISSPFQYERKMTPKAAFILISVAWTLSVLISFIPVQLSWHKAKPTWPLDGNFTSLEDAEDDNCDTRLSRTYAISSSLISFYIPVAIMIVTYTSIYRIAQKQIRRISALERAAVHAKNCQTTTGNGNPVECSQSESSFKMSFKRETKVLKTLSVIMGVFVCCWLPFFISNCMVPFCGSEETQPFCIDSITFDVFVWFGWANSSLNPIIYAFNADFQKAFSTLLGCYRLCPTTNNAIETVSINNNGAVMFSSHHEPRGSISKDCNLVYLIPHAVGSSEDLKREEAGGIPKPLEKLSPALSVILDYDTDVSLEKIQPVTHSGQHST

`CCOC1(OCC)C2c3cc(C(F)(F)F)ccc3C([n+]3ccccc32)C1(C)C` (configuration not stated) yielded a Ki in assay [1] of 401 nM. Compound `CCOC1(OCC)C2c3cc(Br)ccc3C([n+]3ccccc32)C1(C)C.[O-][Cl+3]([O-])([O-])[O-]` (configuration not stated) registered an IC50 in [2] (Mus musculus) of 173 nM. Besides, the affinity in assay [1] corresponds to a Ki of 52 nM. In [1], `CCOC1(OCC)C2c3ccccc3C([n+]3c(C)cccc32)C1(C)C` (configuration not stated) gave a Ki of 314 nM. In turn, `CCOC1(OCC)C2c3cc([N+](=O)[O-])ccc3C([n+]3ccccc32)C1(C)C.[O-][Cl+3]([O-])([O-])[O-]` (configuration not stated) registered an IC50 in [3] of 15300 nM. Also, in assay [1], the Ki is 2760 nM. In assay [2] (Mus musculus), `CCOC1(OCC)C2c3c(OC)cccc3C([n+]3ccccc32)C1(C)C` (configuration not stated) yielded an IC50 of 22 nM. Moreover, the Ki in [1] turned out to be 13 nM. In turn, `CCOC1(OCC)C2c3cccc(OC)c3C([n+]3ccccc32)C1(C)C` (configuration not stated) came in with a Ki in assay [1] of 1840 nM. On to `COC1(OC)C2c3ccccc3C([n+]3ccccc32)C1(C)C` (configuration not stated), for which, in assay [1], affinity was put at a Ki of 103 nM.

Consider `CCOC1(OCC)C2c3cc(Cl)ccc3C([n+]3ccccc32)C1(C)C` (configuration not stated), for which the Ki in [1] is 12 nM. In assay [1], `CCOC1(OCC)C2c3c(OC(C)C)cccc3C([n+]3ccccc32)C1(C)C` (configuration not stated) returned a Ki of 48 nM. Same read-out and setting: for `CCOC1(OCC)C2c3cccc(C)c3C([n+]3ccccc32)C1(C)C` (configuration not stated) the value was 455 nM.

As for `CCOC1(OCC)C2c3cc(OC)ccc3C([n+]3ccccc32)C1(C)C` (configuration not stated), the IC50 in assay [2] (Mus musculus) worked out at 157 nM. Besides, in [1], the Ki was 4 nM. In assay [1], `CC1(C)C2c3ccccc3C(c3cccc[n+]32)C12OCCCO2` (configuration not stated) displayed a Ki of 2900 nM.

Consider `CCOC1(OCC)C2c3ccccc3C([n+]3ccccc32)C1(CC)CC` (configuration not stated), for which the affinity in [1] corresponds to a Ki of 11 nM. In turn, `CCOC1(OCC)CC2c3ccccc3C1c1cccc[n+]12` (configuration not stated) displayed a concentration for half-maximal inhibition (IC50) in assay [2] (Mus musculus) of 95000 nM. The compound further registered a Ki in assay [1] of 3800 nM. On to `CCOC1(OCC)C2c3c(C)cccc3C([n+]3ccccc32)C1(C)C` (configuration not stated), for which the Ki in [1] worked out at 46 nM.

Compound `CC1(C)C2c3ccccc3C(c3cccc[n+]32)C12OCCO2` (configuration not stated) came in with a Ki in assay [1] of 3460 nM. Regarding `CCOC1(OCC)C2c3c(O)cccc3C([n+]3ccccc32)C1(C)C` (configuration not stated), in [1], the Ki was 8 nM. In the case of `CCOC1(OCC)C2c3c(OC)ccc(OC)c3C([n+]3ccccc32)C1(C)C` (configuration not stated), in [1], the inhibitory constant (Ki) was more than 10000 nM.

Regarding `CCOC1(OCC)C2c3c(Br)cccc3C([n+]3ccccc32)C1(C)C.[O-][Cl+3]([O-])([O-])[O-]` (configuration not stated), the IC50 in assay [2] (Mus musculus) was determined as 1040 nM. Besides, the Ki in [1] is 132 nM. For `CCCOC1(OCCC)C2c3ccccc3C([n+]3ccccc32)C1(C)C.[O-][Cl+3]([O-])([O-])[O-]` (configuration not stated), in that order: 85 nM and 12 nM. `CCOC1(OCC)C2c3ccccc3C([n+]3ccccc32)C1(OCC)OCC` (configuration not stated) showed a Ki in assay [1] of 4990 nM. On the same count and under the same terms, for `CC1(C)C(=O)C2c3ccccc3C1[n+]1ccccc12` (configuration not stated) the value was more than 10000 nM.

Consider `CCOC1(OCC)C2c3ccccc3C([n+]3cccc(OC)c32)C1(C)C` (configuration not stated), for which the Ki in assay [1] was 26 nM. Same read-out and setting: then `CCOC1(OCC)C2c3c(OC(C)=O)cccc3C([n+]3ccccc32)C1(C)C` (configuration not stated), with 26 nM; and `CCOC1(OCC)C2c3ccc(OC)cc3C([n+]3ccccc32)C1(C)C` (configuration not stated), with 123 nM.

`CCOC1(OCC)C2(C)c3ccccc3C([n+]3ccccc32)C1(C)C.[O-][Cl+3]([O-])([O-])[O-]` (configuration not stated) had an IC50 in [2] (Mus musculus) of 32 nM. Also, the Ki in assay [1] was 11 nM.

In the case of `CCOC1(OCC)C2c3ccccc3C([n+]3ccccc32)C1(C)C` (racemic) [listing 1 of 2 here], the IC50 in [4] came out at 260 nM. In assay [1], this compound showed a Ki of 8 nM. As to `CCOC1(OCC)C2c3ccccc3C([n+]3ccccc32)C1(C)C` (racemic) [listing 2 of 2 here], in assay [5], the Ratio was more than 384 CC/OC. As for `CCOC1(OCC)C2c3ccccc3C([n+]3ccccc32)C1(C)C` (single isomer, unassigned; (+)) [listing 1 of 2 here], it took 50 nM to reach half-maximal inhibition in assay [2] (Mus musculus) (IC50). Besides, in assay [1], affinity was put at a Ki of 11 nM. `CCOC1(OCC)C2c3ccccc3C([n+]3ccccc32)C1(C)C` (single isomer, unassigned; (+)) [listing 2 of 2 here]: the inhibition in assay [6] turned out to be 12%; in assay [7] it was 51%; in assay [8], 1%; in assay [9], 52%; in [10], 14%; in assay [11], 4%. The inhibition was 20% in [12]; 7% in assay [13]; 55% in [14]; 53% in assay [15]; 73% in assay [16]; 31% in assay [17]. With `CCOC1(OCC)C2c3ccccc3C([n+]3ccccc32)C1(C)C` (single isomer, unassigned; (-)) [listing 1 of 2 here], 26 nM corresponded to half-maximal inhibition in assay [2] (IC50). The compound further yielded a Ki in assay [1] of 4 nM. As to `CCOC1(OCC)C2c3ccccc3C([n+]3ccccc32)C1(C)C` (single isomer, unassigned; (-)) [listing 2 of 2 here], the inhibition in assay [6] came out at 11%; in [7], 23%; in assay [8] it was 3%; in [9] it was 32%; in [11], 3%; in assay [12], 9%. Also, the inhibition was determined as 1% in assay [18]; 0% in assay [14]; 50% in assay [15]; 51% in [16]; 21% in [17]. In turn, `CCOC1(OCC)C2c3ccccc3C(C1C)[n+]1ccccc12.[O-][Cl+3]([O-])([O-])[O-]` (stereo in doubt; 1a) showed an IC50 in assay [2] (Mus musculus) of 810 nM. The compound further came in with a Ki in [19] of 115 nM. In assay [2], `CCOC1(OCC)C2c3ccccc3C(C1C)[n+]1ccccc12.[O-][Cl+3]([O-])([O-])[O-]` (stereo in doubt; 1b) showed an IC50 of 1160 nM. This compound also registered a Ki in assay [1] of 34 nM. With `CCOC1C2c3ccccc3C([n+]3ccccc32)C1(C)C` (stereo in doubt; 7a), the Ki in [1] came out at 465 nM. In turn, `CCOC1C2c3ccccc3C([n+]3ccccc32)C1(C)C` (stereo in doubt; 7b) registered a Ki in [1] of 1880 nM. `C[C@]12N[C@H](Cc3ccccc31)c1ccccc12` [DIZOCILPINE MALEATE] registered an IC50 in [20] of 5.8 nM. The compound `c1ccc(C2(N3CCCCC3)CCCCC2)cc1` [PHENCYCLIDINE] displayed a Ki in assay [1] of 38 nM.

One may read the Ki as a measure of affinity in units of concentration, obtained from inhibition or displacement. As a reminder, the IC50 is the point on the concentration scale where inhibition reaches its midpoint. Low values mean greater potency, high ones weaker potency. As usually defined, the inhibition is the share of the control response that was lost under treatment. Low readings indicate a weak effect, high ones a strong effect.
